Screening results: PubChem BioAssay, several laboratories
D1 allo mod: D1 CRE-luciferase signal change, two-sided – cell-based, HEK293 D1, dopamine EC30, D1 allosteric modulator project, primary screen; dopamine EC30 potentiation; actives deviate in either direction; B-score at 10 µM; hit rate 5.9% among 58,000; AID 641, 2007;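 active = luminescence count or its row- and column-corrected plate score outside the 99.7% band of the plate's sample wells, on either side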
M1 agonist: M1 muscarinic receptor agonists, primary screen, CHO-M1 cells, Fluo-4 calcium, agonist mode; B-score at 10 µM; hit rate 3% among 64,000; AID 626, 2007; Muscarinic acetylcholine receptor M1; Fluo-4 calcium fluorescence; active compounds read high;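 active = fluorescence rise, raw or as B-score row- and column-corrected plate score, outside the 99.7% band of its plate's samples, either direction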
M1 antag: antagonists of rat M1 muscarinic receptor. CHO-M1 cells, Fluo-4 calcium, ACh EC80 antagonist mode; active compounds read low. B-score at 10 µM. hit rate 3.4% among 64,000. Muscarinic acetylcholine receptor M1 (Rattus norvegicus), P08482;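 active = calcium fluorescence response, raw or row-and-column corrected B-score, differing from the plate sample mean either way at a set confidence level, mostly lower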
HEK293 NFkB inh: inhibitors of PMA/ionomycin-induced NF-kB reporter, primary screen, antigen receptor NF-kB inhibitor project, cell-based, HEK-293 luciferase reporter, luminescence; hit rate 0.21% among 62,000; inhibition, % at 3 µM; HEK-293 NF-kB luciferase reporter;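 active = inhibition above the mean of all tested compounds plus 3 SD, cut at about 40% in these data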;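 also: 0% = stimulated DMSO wells and 100% = 10 µM reference inhibitor 5653914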
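Timing: 1 h pretreatment, 16 h stimulation, 37 °C; system: HEK-293 cells with stable firefly luciferase reporter driven by four HIV NF-kB elements; doses: 3 µM once, 0.30% DMSO; measured by: luciferase luminescence; control set: DMSO and 10 µM reference inhibitor; repeats: single test; reagent: PMA plus ionomycin mix as NF-kB-activating stimulus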
BAP1 inh: inhibitors of BAP1 deubiquitinase, primary screen, biochemical, Ub-AMC fluorescence, kinetic | recombinant BAP1, Ub-AMC hydrolysis fluorescence kinetic; active compounds read low | Ubiquitin carboxyl-terminal hydrolase BAP1 (Homo sapiens), Q92560 | AID 436, 2006 | calls only at 20 µM | hit rate 0.48% among 72,000;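 active = activity remaining at or below 50% of control, provided the compound also passes the data quality filters; inactive = the rest, including low values that fail the filters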;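 also: 100% = DMSO wells rate and 0% = substrate alone blank rate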
DAT uptake mod: changed hDAT dopamine uptake under cocaine IC80, either direction, primary screen, cocaine antagonist project, cell-based, LLC-PK1 hDAT, [14C]-dopamine uptake, MLSMR; LLC-PK1 hDAT cells, [14C]-dopamine uptake with cocaine IC80; actives deviate in either direction; B-score at 10 µM; hit rate 1.3% among 110,000;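 active = Z score or B-score, a plate-position-corrected score, falls beyond the plate's 99.7% confidence bounds, in either direction; inactive = both scores lie inside the 99.7% bounds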;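 also: scored against the spread of the other compound wells on the same plate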
M1 agonist conf: rat M1 muscarinic receptor agonists, confirmation, CHO-M1 cells, Fluo-4 calcium, duplicate retest. fluorescence change (max-min) at 10 µM. hit rate 19% among 1,700. shares compounds with M1 agonist. Fluo-4 calcium fluorescence, agonist mode; actives lie on both sides;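 active = fluorescence change differs from the solvent-only DMSO control mean at a set confidence level in both duplicate runs; inconclusive = differs from solvent-only control mean in just one of two runs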;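 also: an EC20 dose of acetylcholine follows compound addition during the same imaging run; raw fluorescence intensity difference in instrument units with no normalization to controls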
M4 ag counter: agonist activity at rat M4 receptor, confirmation, counter-screen for M1 allosteric modulator project, cell-based, agonist mode | CHO M4/Gqi5 cells, Fluo-4 calcium fluorescence; actives lie on both sides | AID 1741, 2009 | shares compounds with M1 agonist | hit rate 9% among 1,700 | fluorescence change (max-min) at 10 µM;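 active = fluorescence change differing from the plate's solvent-only control wells at 99.7% confidence in both duplicates, whether higher or lower; inconclusive = differs from solvent controls in only one of two duplicates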
Target sequence (P08485 whole entry, looked up): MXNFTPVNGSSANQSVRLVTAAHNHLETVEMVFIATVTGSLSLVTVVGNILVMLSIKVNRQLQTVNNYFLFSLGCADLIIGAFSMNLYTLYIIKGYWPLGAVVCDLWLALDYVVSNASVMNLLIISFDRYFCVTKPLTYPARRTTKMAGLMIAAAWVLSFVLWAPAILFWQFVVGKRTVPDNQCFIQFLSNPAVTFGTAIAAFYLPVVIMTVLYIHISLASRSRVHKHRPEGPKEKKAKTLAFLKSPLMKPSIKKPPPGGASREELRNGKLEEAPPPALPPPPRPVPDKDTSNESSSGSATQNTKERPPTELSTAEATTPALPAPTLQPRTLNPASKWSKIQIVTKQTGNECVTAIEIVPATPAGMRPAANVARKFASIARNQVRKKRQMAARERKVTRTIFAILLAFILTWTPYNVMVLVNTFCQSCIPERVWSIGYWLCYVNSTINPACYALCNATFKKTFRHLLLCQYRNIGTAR
* hit, by the source's call; i = inactive; u = inconclusive; x = no result shown. Only some compounds are listed: those with a hit (about 7.2% of all), similar ones and a draw of the others.

SMILES | D1 allo mod | M1 agonist | M1 antag | HEK293 NFkB inh | BAP1 inh | DAT uptake mod | M1 agonist conf | M4 ag counter
CN1CCN(Cc2c(O)ccc3c(=O)c(-c4ccc(Cl)cc4)coc23)CC1 | x | x | x | x | i | x | x | x
O=C(CN1C(=O)c2ccccc2C1=O)NCC(=O)OCC(=O)c1ccc([N+](=O)[O-])cc1 | x | x | x | x | i | x | x | x
N#CCSc1nnc(CNc2ccc(F)cc2)o1 | x | x | x | x | x | -0.84 | x | x
CCOC(=O)c1c(NC(=O)CSc2nnc(-c3cccc(C)c3)n2CC)sc(C(C)=O)c1C | x | x | x | x | x | 1.6 | x | x
COc1ccccc1NC(=O)c1ccccc1-c1nc(-c2ccccc2OC)no1 | -2.7 | 7.3* | -1.4 | 15 | i | 0.37 | -29* | -50
CC(=O)c1cc(OC(=O)c2ccncc2)ccc1OC(=O)c1ccncc1 | -0.28 | 4.4* | 0.55 | 16 | i | -1.1 | -10 | -32
c1ccc(-c2nc(CSc3nnnn3-c3ccccc3)cs2)cc1 | 0.36 | 0.49 | -0.26 | 12 | x | 0.57 | x | x
CCOC(=O)C1CCCN(c2nc3ccccc3nc2C(C#N)C(=O)OCCOC)C1 (stereo not given) | 2 | 6.8* | -0.83 | x | i | 1.3 | -7 | -28
CCCOC(=O)C1=C(C)NC2=C(C(=O)CCC2)C1c1cc(Br)c(O)c(OC)c1 (stereo not given) | x | x | x | x | i | x | x | x
N#Cc1c(-c2ccc3c(c2)OCO3)csc1N | x | 3.2* | -0.048 | -6 | i | 2.3 | -0.042 | -29
Cc1ccccc1CSc1nc2n(n1)C(c1cccs1)C1=C(CCCC1=O)N2 (stereo not given) | x | 0.57 | 2.6 | 13 | i | 0.68 | x | x
Cc1ccc(NS(=O)(=O)c2cc(C(=O)Nc3ccc(C(=O)O)cc3)ccc2C)cc1 | x | x | x | x | i | x | x | x
O=C(NCc1cccnc1)C1c2ccccc2C(=O)N1Cc1ccco1 (stereo not given) | -0.72 | 11* | 0.02 | -1 | i | 0.037 | -16 | -19
Clc1ccc2c(c1)CNc1c(ncnc1N1CCOCC1)O2 | -0.64 | 2.7* | -2* | 1 | i | 0.65 | u | -74
COCCNc1cccc2c1C(=O)c1ccccc1C2=O | x | x | x | x | i | x | x | x
Cc1nc2cc(N=Cc3ccccc3[N+](=O)[O-])ccc2n1C | x | x | x | x | i | x | x | x
OCCCc1nc2ccccc2n1Cc1ccc2ccccc2c1 | x | x | x | x | i | x | x | x
Cc1cc(C)n(S(=O)(=O)c2ccc3ccccc3c2)n1 | 1.1 | 0.034 | -1.5 | 5 | i | -0.0011 | x | x
CCOC(=O)Cc1cnc(NC(=O)c2ccccc2)s1 | 0.31 | 3.2* | -0.45 | 5 | i | 0.033 | -17 | u
c1ccc(CN2CCN(c3ncnc4c3[nH]c3ccccc34)CC2)cc1 | -4.9* | 3.9* | -2.7* | x | i | 2.9 | -1.9 | u
COc1ccc(C2=NOC(C(=O)N3CCCCCC3)C2)cc1OC (stereo not given) | 0.42 | -1.4 | 0.0038 | 7 | i | 0.85 | x | x
C=CCc1c(C)c2ccc(OC(C)=O)cc2oc1=O | x | x | x | x | i | x | x | x
O=C(Nc1ccc(-c2nc3ncccc3o2)cc1)c1ccc(-c2ccc(F)cc2)o1 | x | x | x | x | i | x | x | x
COc1cc2c(cc1OC)C1=C(C#N)CCC(=NC(=O)c3ccc(Cl)cc3)N1CC2 | x | x | x | x | x | 0.61 | x | x
COc1ccc(-c2nc(C#N)c(NCCc3ccccc3)o2)cc1OC | 2.7 | 0.92 | 0.15 | 5 | i | -0.034 | x | x
SMILES | D1 allo mod | M1 agonist | M1 antag | HEK293 NFkB inh | BAP1 inh | DAT uptake mod | M1 agonist conf | M4 ag counter
O=C(Nc1ccc(-c2csc(-c3ccccc3)n2)cc1)c1ccc(Br)cc1 | x | x | x | x | i | x | x | x
CC(=O)c1n[nH]nc1NC(=O)c1ccccc1 | 0.0011 | 2.8* | 0.47 | 10 | i | 1.8 | u | -40
CCc1nc(N)c(C#N)c(-c2ccco2)c1C | x | 0.027 | 1 | x | x | x | x | x
CCCCCC/C(=N/O)c1ccccn1 | 2 | -0.0051 | 0.097 | -7 | i | 0.0075 | x | x
CN(Cc1cccs1)c1ncnc2sccc12 | 2.9 | 2.6* | -0.37 | 23 | i | -0.88 | -3.4 | -87*
CCOC(=O)SC1=N/C(=C\c2ccc(N(C)C)cc2)C(=O)S1 | -0.3 | 10* | 0.66 | 9 | i | -0.37 | u | u
CCc1ccc(-c2nc(CSCC(=O)N3CCN(c4ncccn4)CC3)c(C)o2)cc1 | -3.5 | 8.2* | -0.46 | 14 | i | 1.2 | -15 | u
CCCC(=O)c1ccc(N2CCN(C(=O)c3ccccc3)CC2)c(F)c1 | -0.15 | 4.1* | -2.4 | 15 | i | -0.57 | 0.12 | -42
O=C(Nc1ccccc1N1CCN(C(=O)c2ccc(Cl)cc2)CC1)c1ccc2c(c1)OCO2 | -0.63 | -2.2* | 0.014 | 11 | x | -0.059 | -26 | -28
COC(=O)[C@@H](NC(=O)N1CCN(c2cccc(C(F)(F)F)c2)CC1)C(C)C | -0.072 | -0.61 | 0.78 | 5 | i | -0.025 | x | x
CC(C(=O)NCC1CCCO1)n1cccc1C(=O)c1ccccc1 (stereo not given) | -0.61 | 21* | 2.3* | 12 | i | -0.013 | -10 | u
Nc1ccc2nc(-c3ccc(Cl)cc3)[nH]c2c1 | x | -2.2* | -0.67 | -4 | i | 0.3 | u | -80
CCOC(=O)C1CCCN(C(=O)Cn2cccc2C(=O)c2ccccc2)C1 (stereo not given) | -0.07 | -2.6* | 0.45 | 9 | i | -0.023 | u | -36
Cc1cc(-c2nnc3n2N=C(c2ccc(-c4ccccc4)cc2)CS3)n[nH]1 | -0.3 | -1 | -0.63 | 6 | x | 0.77 | x | x
CC(=O)c1ccc(NC(=O)CSc2nnc(-c3ccoc3C)n2Cc2ccccc2)cc1 | 0.52 | 27* | -1.1 | 14 | i | -0.95 | u | -75*
O=C(c1ccccc1)N(Cc1ccc2c(c1)OCO2)Cc1nc2ccccc2c(=O)[nH]1 | 0.47 | 2.7* | -0.27 | 17 | i | 0.72 | u | -83
COCCCNC(=O)c1ccc(Br)cc1 | x | x | x | x | i | x | x | x
O=C(Nc1cccc([N+](=O)[O-])c1)c1ccc(Br)c(S(=O)(=O)N2CCC(C(=O)O)CC2)c1 | x | x | x | x | i | x | x | x
